Series [1] in a line: Cytotoxicity against human Kelly cells assessed as inhibition of cell viability incubated for 72 hrs by MTT assay. Format: functional, cell-based. The procedure, abridged: (§1)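 MTT assay. Cells were seeded and, after 24 h, treated for 72 h with graded concentrations: 0–400, 0–50 or 0–100 μM depending on compound, with aprepitant at 0–100 μM. Media were DMEM for SH-SY5Y, DMEM/F12 for RPE-1 and RPMI for Kelly, each with 10% FBS, at 37 °C and 5% CO2.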
(In general: Tetrazolium dyes change colour on reduction, which living cells bring about.)

The nature of series [2]: Selectivity index, ratio of IC50 for human RPE-1 cells to IC50 for human Kelly cells. The procedure, abridged: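 Selectivity index is IC50 in nonmalignant RPE-1 divided by IC50 in the cancer line (Kelly or SH-SY5Y). The index was calculated in each individual experiment and then averaged.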
Series [3] in a line: Cytotoxicity against human RPE-1 cells assessed as inhibition of cell viability incubated for 72 hrs by MTT assay. As to conditions: RPE-1 cells (TERT-RPE1). Format: toxicity, cell-based. In outline: as §1
Series [4] relates to SH-SY5Y. Briefly: Cytotoxicity against human SH-SY5Y cells assessed as inhibition of cell viability incubated for 72 hrs by MTT assay. Format: functional, cell-based. The procedure, abridged: as §1
The test system of series [5] is Kelly. The series is described as follows: Induction of cell cycle arrest at S phase in human Kelly cells at 15 uM incubated for 48 hrs by flow cytometry. Format: functional, cell-based. The procedure, abridged:
(§2)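 For cell cycle analysis, Kelly cells were treated 48 h with analogs at 20 or 40 μM or aprepitant at 15 μM. Cells were then harvested, fixed and stained with PI/RNase. G0/G1, S and G2/M fractions were measured by flow cytometry; mean ± SEM, n = 3 independent experiments.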
For orientation: A flow cytometer gives signals particle by particle.

The test system of series [6] is Kelly. Briefly: Induction of cell cycle arrest at G2/M phase in human Kelly cells at 15 uM incubated for 48 hrs by flow cytometry. Format: functional, cell-based. The procedure, abridged: as §2

Results on 9 compounds are retold here after ChEMBL document CHEMBL5537144, “Biological evaluation of carbohydrate-based aprepitant analogs for neuroblastoma treatment” (Eur J Med Chem, 2024).

The source made the active and inactive calls. The rule behind the calls is not given here.

The term IC50 denotes the concentration needed to halve the response being measured.

With `C[C@@H](O[C@@H]1O[C@H](CO)[C@@H](O)[C@H](N=[N+]=[N-])[C@H]1OCc1ccc(F)cc1)c1cc(C(F)(F)F)cc(C(F)(F)F)c1`, the IC50 in series [1] was 16.8 µM.
For `C[C@@H](O[C@@H]1O[C@@H]2CO[C@@H](c3ccccc3)O[C@@H]2[C@H](O)[C@H]1OCc1ccc(F)cc1)c1cc(C(F)(F)F)cc(C(F)(F)F)c1`, the IC50 in series [1] worked out at 48.5 µM. Besides, the “Ratio IC50” value in series [2] amounted to 4.6. Besides, in series [3], the IC50 at 72 h came to 251 µM.
Take `C[C@@H](O[C@H]1O[C@H](CO)[C@@H](O)[C@H](N)[C@H]1OCc1ccc(F)cc1)c1cc(C(F)(F)F)cc(C(F)(F)F)c1`: the IC50 in series [1] came out at 33.6 µM. For the same compound, the “Ratio IC50” value in series [2] is listed as 4.3. For the same compound, the IC50 at 72 h in series [3] was 146 µM.
For the compound `C[C@@H](O[C@H]1O[C@@H]2CO[C@@H](c3ccccc3)O[C@@H]2[C@H](O)[C@H]1OCc1ccc(F)cc1)c1cc(C(F)(F)F)cc(C(F)(F)F)c1`, the results for the IC50 in series [1] and in series [4] were 112 µM and 128 µM, respectively.
Take `C[C@@H](O[C@H]1OCCN(Cc2n[nH]c(=O)[nH]2)[C@H]1c1ccc(F)cc1)c1cc(C(F)(F)F)cc(C(F)(F)F)c1` [APREPITANT]: the outcome in series [5] was Active. Moreover, the IC50 in series [1] was found to be 15.1 µM. Besides, the outcome in series [6] was inactive. The “Ratio IC50” value in series [2] is 11.7. Further, the IC50 at 72 h in series [3] came out at 176 µM.
`C[C@@H](O[C@H]1O[C@@H]2CO[C@@H](c3ccccc3)O[C@H]2[C@H](N=[N+]=[N-])[C@H]1OCc1ccc(F)cc1)c1cc(C(F)(F)F)cc(C(F)(F)F)c1`: the IC50 in series [1] is 234 µM.
Consider `C[C@@H](O[C@@H]1O[C@@H]2CO[C@@H](c3ccccc3)O[C@H]2[C@H](N=[N+]=[N-])[C@H]1OCc1ccc(F)cc1)c1cc(C(F)(F)F)cc(C(F)(F)F)c1`, for which, in series [1], the IC50 came out at 107 µM.
Take `C[C@@H](O[C@H]1O[C@H](CO)[C@@H](O)[C@H](N=[N+]=[N-])[C@H]1OCc1ccc(F)cc1)c1cc(C(F)(F)F)cc(C(F)(F)F)c1`: in series [1], the IC50 worked out at 88.4 µM.
For `C[C@@H](O[C@H]1O[C@@H]2CO[C@@H](c3ccccc3)O[C@H]2[C@H](N)[C@H]1OCc1ccc(F)cc1)c1cc(C(F)(F)F)cc(C(F)(F)F)c1`, the IC50 in series [1] was determined as 6.3 µM. Further, the “Ratio IC50” value in series [2] stood at 14.7. Further, in series [3], the IC50 at 72 h turned out to be 92.3 µM.
